Source: ChEMBL document CHEMBL1221182, “Functional characterization of IRESes by an inhibitor of the RNA helicase eIF4A” (Nat Chem Biol, 2006)
pIC50: −log10 of the molar value.

Target: Eukaryotic initiation factor 4A-I (Mus musculus, UniProt P60843)
Assay: Inhibition of eIF4A-mediated cap-dependent protein synthesis in FF-HCV-Ren mRNA transfected Swiss mouse Krebs2 cell extract by [35S]methionine metabolic labeling study
Procedure, shortened: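 Cell-free translation in Krebs-2 extracts programmed with capped bicistronic FF-HCV-Ren transcript: cap-dependent firefly cistron, HCV IRES-driven renilla cistron. Final mRNA 5 µg ml⁻¹, K⁺ 100 mM, compound titrated. Controls carry a matched final DMSO level. Products labeled with [³⁵S]methionine, separated by 10% SDS-PAGE, and autoradiographed. Luciferase activities are read by luminometer and expressed relative to vehicle reactions.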

Chain of Eukaryotic initiation factor 4A-I (P60843 whole entry): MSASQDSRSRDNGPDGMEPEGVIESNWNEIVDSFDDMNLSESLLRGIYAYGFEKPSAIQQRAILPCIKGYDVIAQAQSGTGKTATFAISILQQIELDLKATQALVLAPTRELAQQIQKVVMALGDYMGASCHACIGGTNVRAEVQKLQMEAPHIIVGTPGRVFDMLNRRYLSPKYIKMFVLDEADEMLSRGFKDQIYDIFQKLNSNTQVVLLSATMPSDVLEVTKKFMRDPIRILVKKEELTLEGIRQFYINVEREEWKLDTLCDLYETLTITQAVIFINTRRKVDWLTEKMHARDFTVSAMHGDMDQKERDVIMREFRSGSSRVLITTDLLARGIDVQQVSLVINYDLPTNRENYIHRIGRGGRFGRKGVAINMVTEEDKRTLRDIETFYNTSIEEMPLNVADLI

Compound	pIC50
CC(=O)O[C@@H]1CC[C@@]2(C)[C@@H](CC[C@@H]3[C@@H]2[C@@H](O)C[C@@]2(C)[C@H]3C[C@@H]3O[C@]4(C[C@H](C)C(C)(C)O4)[C@](C)(O)[C@@H]32)C1	< 4.00
CC(=O)O[C@@H]1CC[C@@]2(C)[C@@H](CC[C@@H]3[C@@H]2[C@@H](OC(C)=O)C[C@@]2(C)[C@H]3C[C@@H]3O[C@]4(C[C@H](C)C(C)(C)O4)[C@](C)(O)[C@@H]32)C1	< 4.00
C[C@H]1C[C@]2(O[C@H]3C[C@H]4[C@@H]5CC[C@H]6C[C@H](O)CC[C@]6(C)[C@H]5C(=O)C[C@]4(C)[C@H]3[C@@]2(C)O)OC1(C)C	< 4.00
C[C@H]1C[C@]2(O[C@H]3C[C@H]4[C@@H]5CC[C@H]6CC(=O)CC[C@]6(C)[C@H]5C(=O)C[C@]4(C)[C@H]3[C@@]2(C)O)OC1(C)C	< 4.00
C[C@H]1C[C@]2(O[C@H]3C[C@H]4[C@@H]5CC[C@H]6C[C@H](O)[C@H](OC(=O)CCCC(=O)O)C[C@]6(C)[C@H]5[C@@H](O)C[C@]4(C)[C@H]3[C@@]2(C)O)OC1(C)C	4.46
CC(=O)O[C@@H]1CC[C@@]2(C)[C@@H](CC[C@@H]3[C@@H]2[C@@H](O)C[C@@]2(C)[C@H]3C[C@@H]3O[C@@]4(C[C@H](C)C(C)(C)O4)[C@](C)(O)[C@@H]32)C1	5.00
CC(=O)O[C@@H]1CC[C@@]2(C)[C@@H](CC[C@@H]3[C@@H]2[C@@H](OC(C)=O)C[C@@]2(C)[C@H]3C[C@@H]3O[C@@]4(C[C@H](C)C(C)(C)O4)[C@](C)(O)[C@@H]32)C1	4.19
C[C@H]1C[C@@]2(O[C@H]3C[C@H]4[C@@H]5CC[C@H]6C[C@H](O)CC[C@]6(C)[C@H]5C(=O)C[C@]4(C)[C@H]3[C@@]2(C)O)OC1(C)C	5.05
C[C@H]1C[C@@]2(O[C@H]3C[C@H]4[C@@H]5CC[C@H]6CC(=O)CC[C@]6(C)[C@H]5C(=O)C[C@]4(C)[C@H]3[C@@]2(C)O)OC1(C)C	4.28
